Reference: ChEMBL document CHEMBL3861960, “Leoligin, the Major Lignan from Edelweiss (Leontopodium nivale subsp. alpinum), Promotes Cholesterol Efflux from THP-1 Macrophages” (J Nat Prod, 2016)
The source made the active and inactive calls. No cut-off for these calls is given here.

How the values were obtained:
THP-1 [1] = assay: Effect on DNHD1 protein expression in human THP1 cells at 10 uM after 24 hrs by proteome analysis relative to control; format: functional
Outline: (§1)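 PMA-differentiated THP-1 macrophages given 10 μM compound or DMSO for 24 h, then lysed in TRIzol. Proteins reduced with DTT, alkylated with iodoacetamide, digested with trypsin (1:50 w/w) for 16 h at 30 °C. Biological replicates pooled, analysed by LC-MS/MS on an Orbitrap Velos Pro with a 4 h gradient, FDR ≤0.05. Only unique peptides used; log2 peptide ratios averaged per protein and tested by one-sample t test versus vehicle.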

[2] = Upregulation of ABCA1 protein expression in human THP1 cells at 10 uM after 24 hrs by Western blot method; format: functional, cell-based; details: THP-1
Outline: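 THP-1 macrophages treated for 24 h with 10 μM compound, 10 μM pioglitazone or DMSO, then lysed in NP40 buffer (150 mM NaCl, 50 mM HEPES pH 7.4, 1% NP40) with protease and phosphatase inhibitors. 20 μg protein separated by SDS-PAGE and immunoblotted for ABCA1 with β-actin, ECL detection. Densitometry from four independent experiments.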

THP-1 [3] = assay: Induction of 1% human plasma-mediated cholesterol efflux from [3H]-cholesterol labeled human THP1 cells at 10 uM preincubated for 24 hrs followed by 1% human plasma addition measured after 6 hrs by scintillation counting method; format: functional
Outline: (§2)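 Differentiated THP-1 macrophages loaded with [3H]-cholesterol for 24 h in the presence of compound, or pioglitazone 10 μM as positive control. Medium then replaced with serum-free RPMI containing compound, with or without acceptor (10 μg/mL apo A1 or 1% human plasma from fasted volunteers), for 6 h. Efflux % = extracellular/total cpm with acceptor minus without acceptor, ×100, by scintillation counting. Three independent experiments.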

THP-1 [4] = assay: Effect on CYP1B1 protein expression in human THP1 cells at 10 uM after 24 hrs by proteome analysis relative to control; format: functional; outline: as §1
THP-1 [5] = assay: Effect on CUL7 protein expression in human THP1 cells at 10 uM after 24 hrs by proteome analysis relative to control; format: functional; outline: as §1
THP-1 [6] = assay: Effect on DBI protein expression in human THP1 cells at 10 uM after 24 hrs by proteome analysis relative to control; format: functional; outline: as §1
THP-1 [7] = assay: Effect on PAIP2 protein expression in human THP1 cells at 10 uM after 24 hrs by proteome analysis relative to control; format: functional; outline: as §1
THP-1 [8] = assay: Effect on TUSC2 protein expression in human THP1 cells at 10 uM after 24 hrs by proteome analysis relative to control; format: functional; outline: as §1
THP-1 [9] = assay: Suppression of ABCA1 mRNA degradation in human THP1 cells at 10 uM in presence of de novo gene transcription inhibitor actinomycin D at 2 hrs by qPCR method; format: functional, cell-based
Outline: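 Differentiated THP-1 macrophages treated with 10 μM compound or DMSO for 24 h, then given 5 μg/mL actinomycin D and lysed at set time points. Total RNA extracted and reverse-transcribed; ABCA1 mRNA measured by SYBR Green qPCR normalised to 18S. Four independent experiments.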

THP-1 [10] = assay: Effect on LAMP1 protein expression in human THP1 cells at 10 uM after 24 hrs by proteome analysis relative to control; format: functional; outline: as §1
THP-1 [11] = assay: Effect on of ABCA1 protein expression in human THP1 cells at 10 uM after 24 hrs by proteome analysis relative to control; format: functional
THP-1 [12] = assay: Effect on TARBP1 protein expression in human THP1 cells at 10 uM after 24 hrs by proteome analysis relative to control; format: functional; outline: as §1
THP-1 [13] = assay: Effect on HIST1H2AB protein expression in human THP1 cells at 10 uM after 24 hrs by proteome analysis relative to control; format: functional; outline: as §1
THP-1 [14] = assay: Induction of apo-A1-mediated cholesterol efflux from [3H]-cholesterol labeled human THP1 cells preincubated for 24 hrs followed by apo A1 addition measured after 6 hrs by scintillation counting method; format: functional, cell-based; outline: as §2
THP-1 [15] = assay: Effect on SPCS1 protein expression in human THP1 cells at 10 uM after 24 hrs by proteome analysis relative to control; format: functional; outline: as §1
[16] = Cytotoxicity against human THP1 cells assessed as decrease in cell viability at 1 to 20 uM after 24 hrs by resazurin assay; format: toxicity, cell-based; details: thp-1, 24 h
Outline: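 THP-1 cells kept in RPMI-1640 with 10% heat-inactivated FBS, penicillin/streptomycin and 2 mM L-glutamine, then differentiated to macrophages with 200 nM PMA for 72 h. Exposed to compound for 24 h. Viability read by resazurin conversion as fluorescence (ex 535 nm, em 580 nm). Digitonin 50 μg/mL served as cytotoxic control. Mean ± SD of four independent experiments; one-way ANOVA with Bonferroni test against DMSO.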

THP-1 [17] = assay: Effect on MAGEBS protein expression in human THP1 cells at 10 uM after 24 hrs by proteome analysis relative to control; format: functional; outline: as §1
THP-1 [18] = assay: Effect on NCSTN protein expression in human THP1 cells at 10 uM after 24 hrs by proteome analysis relative to control; format: functional; outline: as §1
THP-1 [19] = assay: Effect on OR1M1 protein expression in human THP1 cells at 10 uM after 24 hrs by proteome analysis relative to control; format: functional; outline: as §1
THP-1 [20] = assay: Effect on MCM8 protein expression in human THP1 cells at 10 uM after 24 hrs by proteome analysis relative to control; format: functional; outline: as §1
THP-1 [21] = assay: Effect on CPA3 protein expression in human THP1 cells at 10 uM after 24 hrs by proteome analysis relative to control; format: functional; outline: as §1
[22] = Upregulation of ABCG1 mRNA expression in human THP1 cells at 10 uM after 24 hrs by qPCR method relative to control; format: functional, cell-based; details: THP-1
Outline: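 THP-1 macrophages treated for 24 h with 10 μM compound, 10 μM pioglitazone or DMSO. Total RNA extracted and converted to cDNA; ABCA1 or ABCG1 measured by SYBR Green qPCR and expressed relative to 18S. Mean ± SD of four independent experiments; one-way ANOVA with Bonferroni test against DMSO.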

THP-1 [23] = assay: Effect on NBEA protein expression in human THP1 cells at 10 uM after 24 hrs by proteome analysis relative to control; format: functional; outline: as §1
THP-1 [24] = assay: Effect on CDK12 protein expression in human THP1 cells at 10 uM after 24 hrs by proteome analysis relative to control; format: functional; outline: as §1
THP-1 [25] = assay: Effect on MAN2A1 protein expression in human THP1 cells at 10 uM after 24 hrs by proteome analysis relative to control; format: functional; outline: as §1

## C/C=C(/C)C(=O)OC[C@H]1[C@@H](Cc2ccc(OC)c(OC)c2)CO[C@@H]1c1ccc(OC)c(OC)c1
THP-1 [1]
  fold change (FC): 0.6
[2]
  Activity: Active
THP-1 [3]
  Activity: Active
THP-1 [4]
  fold change (FC): 1.6
THP-1 [5]
  fold change (FC): 0.6
THP-1 [6]
  fold change (FC): 1.6
THP-1 [7]
  fold change (FC): 1.7
THP-1 [8]
  fold change (FC): 1.5
THP-1 [9]
  Activity: Active
THP-1 [10]
  fold change (FC): 1.8
THP-1 [11]
  fold change (FC): 1.1
THP-1 [12]
  fold change (FC): 0.6
THP-1 [13]
  fold change (FC): 0.6
THP-1 [14]
  Activity: Dose-dependent effect
THP-1 [15]
  fold change (FC): 1.6
[16]
  Activity: Non-Toxic
THP-1 [17]
  fold change (FC): 0.4
THP-1 [18]
  fold change (FC): 1.7
THP-1 [19]
  fold change (FC): 2
THP-1 [20]
  fold change (FC): 0.5
THP-1 [21]
  fold change (FC): 1.7
[22]
  fold change (FC): 3.8
THP-1 [23]
  fold change (FC): 1.6
THP-1 [24]
  fold change (FC): 1.5
THP-1 [25]
  fold change (FC): 2
